# Published values of several laboratories.
# Compare with care: the assays were run in different laboratories.
# Target: Tyrosine-protein kinase receptor UFO (AXL, Homo sapiens, UniProt P30530)
# Sequence (P30530 26-894, as in one of the studies): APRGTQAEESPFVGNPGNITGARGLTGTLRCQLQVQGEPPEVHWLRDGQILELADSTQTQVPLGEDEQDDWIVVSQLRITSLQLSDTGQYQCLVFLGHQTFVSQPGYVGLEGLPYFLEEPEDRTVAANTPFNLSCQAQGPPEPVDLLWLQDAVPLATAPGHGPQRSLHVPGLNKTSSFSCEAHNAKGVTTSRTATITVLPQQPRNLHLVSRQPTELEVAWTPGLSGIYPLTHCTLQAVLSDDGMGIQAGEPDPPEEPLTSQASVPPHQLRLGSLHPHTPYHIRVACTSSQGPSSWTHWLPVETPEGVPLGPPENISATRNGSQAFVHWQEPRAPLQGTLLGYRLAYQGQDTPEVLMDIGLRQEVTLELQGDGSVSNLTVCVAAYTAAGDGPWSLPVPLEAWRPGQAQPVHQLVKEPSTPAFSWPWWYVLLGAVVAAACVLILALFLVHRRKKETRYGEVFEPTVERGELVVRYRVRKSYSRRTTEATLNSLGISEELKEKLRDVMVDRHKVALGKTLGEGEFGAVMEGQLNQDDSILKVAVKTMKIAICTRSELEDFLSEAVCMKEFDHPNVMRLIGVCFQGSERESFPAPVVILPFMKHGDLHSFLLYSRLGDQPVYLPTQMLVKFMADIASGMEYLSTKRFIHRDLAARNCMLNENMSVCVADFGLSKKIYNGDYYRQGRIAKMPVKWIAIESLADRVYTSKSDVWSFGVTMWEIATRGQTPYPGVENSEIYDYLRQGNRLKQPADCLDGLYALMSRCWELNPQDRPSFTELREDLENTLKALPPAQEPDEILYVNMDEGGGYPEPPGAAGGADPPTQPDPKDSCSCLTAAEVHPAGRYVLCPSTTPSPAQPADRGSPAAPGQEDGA
SMILES,assay,setting,remaining binding
O=C(NCC1CCOCC1)c1n[nH]cc1NC(=O)c1c(F)cccc1F,"binding, competition with immobilised ligand",1 µM,91%
F[C@@H]1CCN(c2nccc(-c3cnn4ncccc34)n2)C1,binding,1 µM,87%
Cc1cnc(Nc2ccc(C(=O)N3CCC(N4CCCC4)CC3)cc2)nc1-c1cc2ccccc2s1,"binding, competition with immobilised ligand",1 µM,1%
COc1cnc(Nc2cccc(S(N)(=O)=O)c2)nc1N1CCN(c2ccccc2)C(=O)C1,"binding, competition with immobilised ligand",1 µM,94%
O=C(c1ccc(Nc2ncc(Cl)c(-c3cc4ccccc4s3)n2)cc1)N1CCC(N2CCCC2)CC1,"binding, competition with immobilised ligand",1 µM,1.4%
COc1cccc(CNC(=O)c2nc3scc(COCc4ccc(C(=O)O)cc4)c3c(=O)[nH]2)c1,"cell-free assay, competition with immobilised ligand",1 µM,84.2%
CCN1CCN(Cc2ccc(C(=O)Nc3ccc(C)c(Oc4ccc5c(c4)CC(=O)N5)c3)cc2C(F)(F)F)CC1,"binding, competition with immobilised ligand",1 µM,98%
c1ccc(N2CCN(Cc3nc4ccccc4[nH]3)CC2)nc1,"binding, competition with immobilised ligand",1 µM,100%
C[C@H]1CCN(c2nccc(-c3cnn4ncccc34)n2)C1,binding,1 µM,49%
NS(=O)(=O)c1cc(NC(=O)C2(c3ccccc3Cl)CC2)ccc1Oc1cccc(Cl)c1,"cell-free assay, competition with immobilised ligand",1 µM,89%
CC1CCCN1c1nccc(-c2cnn3ncccc23)n1 (stereo not shown),binding,1 µM,100%
CCOC(=O)c1cc2cc(-c3cc(C(=O)NCc4ccc(C(=O)O)cc4)nn3C)ccc2[nH]1,"cell-free assay, competition with immobilised ligand",0.1 µM,89%
N[C@H]1CCN(c2nccc(-c3cnn4ncccc34)n2)C1,binding,1 µM,97%
C[C@@H](c1ccc(-n2cnc3c(N)ncnc32)cc1)N1CCc2nn(C)c(Cc3ccccc3)c2C1=O,"binding, competition with immobilised ligand",0.1 µM,100%
C[C@H](c1ccnc(Nc2nc3ccc(-c4cc(N(C)C)ncn4)cc3[nH]2)c1)N1CCN(C(=O)CC(F)(F)F)CC1,"cell-free assay, competition with immobilised ligand",0.1 µM,100%
Nc1ncc2c(n1)-c1c([nH]c3ccc(C#CC4CC4)cc13)CCCC2,"binding, competition with immobilised ligand",1 µM,87%
